According to ChEMBL document CHEMBL2417381, “New anticancer agents mimicking protein recognition motifs” (J Med Chem, 2013):
The source made the active and inactive calls. The rule behind the calls is not given here.

Tests used:
M14 [1] = assay: Cell cycle arrest in human M14 cells assessed as accumulation at G0/G1 phase after 24 hrs by propidium iodide staining-based flow cytometry; format: functional; details: in the assay text read “accumulation at S phase” for “accumulation at G0/G1 phase”
In short: (§1)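 5 × 10^4 M14 cells cultured 24 h, then dosed and cultured a further 24 or 48 h. Permeabilized cells labelled 30 min at 4 °C with propidium iodide in 0.1% sodium citrate/0.1% Triton X-100, then analysed by flow cytometry. For cell cycle, 10,000 events per sample assigned to G0/G1, S and G2/M. Each determination repeated three times.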

M14 [2] = assay: Induction of apoptosis in human M14 cells after 48 hrs by propidium iodide staining-based flow cytometry; format: functional, cell-based; in short: as §1
M14 [3] = assay: Cell cycle arrest in human M14 cells assessed as accumulation at S phase after 24 hrs by propidium iodide staining-based flow cytometry; format: functional; in short: as §1
M14 [4] = assay: Cell cycle arrest at S phase in human M14 cells assessed as change in size of nucleus after 24 hrs by DAPI staining-based fluorescence microscopy; format: functional
In short: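 M14 cells grown on coverslips and dosed after 24 h. Fixed in 3.7% formaldehyde for 30 min, quenched with 0.1 M glycine, then DAPI-stained 20 min at room temperature. Nuclear areas measured by fluorescence microscopy image analysis. Mean ± SEM of at least twenty measurements; one-way ANOVA with Bonferroni post test.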

M14 [5] = assay: Cell cycle arrest at G1/S phase in human M14 cells assessed as increase in cyclin A expression at IC50 after 24 hrs by Western blotting analysis; format: functional, cell-based
In short: (§2)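 Treated cells lysed in modified RIPA buffer (10 mM Tris-HCl pH 7.4, 150 mM NaCl, 1 mM EDTA, 1% NP40, 0.1% deoxycholate, 1 mM PMSF, protease inhibitors). Equal protein loads separated on 10–12% SDS-PAGE and blotted to nitrocellulose. Blocked in 10% milk/0.1% Tween-20, probed with anti-cyclin A or anti-p53 and HRP secondary; tubulin used as loading reference.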

M14 [6] = assay: Cell cycle arrest at G1/S phase in human M14 cells assessed as increase in cyclin A expression at IC50 after 48 hrs by Western blotting analysis; format: functional, cell-based; in short: as §2
M14 [7] = assay: Cell cycle arrest in human M14 cells assessed as accumulation at G2/M phase after 24 hrs by propidium iodide staining-based flow cytometry; format: functional; details: in the assay text read “accumulation at S phase” for “accumulation at G2/M phase”; in short: as §1
M14 [8] = assay: Induction of p53 expression in human M14 cells after 48 hrs by Western blotting analysis; format: functional, cell-based; in short: as §2
M14 [9] = assay: Induction of apoptosis in human M14 cells assessed as accumulation of p53 in nuclear fraction after 24 hrs by Western blotting analysis relative to control; format: functional, cell-based
M14 [10] = assay: Induction of p53 expression in human M14 cells after 24 hrs by Western blotting analysis; format: functional, cell-based; in short: as §2
M14 [11] = assay: Cytostatic activity against human M14 cells at 5 to 10 uM after 24 hrs by trypan blue dye exclusion assay relative to control; format: functional, cell-based
In short: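 Exponentially growing M14 cells plated and grown 24 h. Then treated at 5 and 10 µM in 0.1% DMSO for 24, 48 or 72 h. Stained with 0.2% trypan blue and counted in a hemocytometer; percentage of dead cells calculated.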

M14 [12] = assay: Antiproliferative activity against human M14 cells assessed as cell viability incubated for 24 hrs followed by compound washout measured after 48 hrs by MTT assay; format: functional, cell-based
In short: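 M14 cells exposed for 24 h, then medium removed and cells resuspended in compound-free medium. Further incubation for 24 and 48 h, then viability read by MTT: 1 mg/mL for 1–3 h at 37 °C, formazan dissolved in DMSO, absorbance at 550 and 620 nm.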

MCF7 = assay: Antiproliferative activity against human MCF7 cells after 48 hrs by MTT assay; format: functional, cell-based; details: MCF7, 48 h
In short: (§3)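 Cells grown at 37 °C in DMEM with 25 mM glucose, 10% fetal calf serum, penicillin/streptomycin and 2 mmol/L glutamine. 5000 cells per well; after 24 h, exposed to 100 nM–100 µM for 24 and 48 h. MTT 1 mg/mL for 1–3 h at 37 °C, formazan dissolved in DMSO, absorbance read at 550 and 620 nm. IC50 from four-parameter sigmoidal nonlinear regression.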

M14 [13] = assay: Induction of apoptosis in human M14 cells assessed as accumulation of p53 in nuclear fraction after 48 hrs by Western blotting analysis relative to control; format: functional, cell-based
Huh-7 = assay: Antiproliferative activity against human HuH7 cells after 48 hrs by MTT assay; format: functional, cell-based; details: Huh-7, 48 h; in short: as §3
M14 [14] = assay: Antiproliferative activity against human M14 cells after 48 hrs by MTT assay; format: functional, cell-based; details: M14, 48 h; in short: as §3
RAW264.7 = assay: Antiproliferative activity against mouse RAW264.7 cells after 48 hrs by MTT assay; format: cell-based; details: RAW264.7, 48 h; in short: as §3
Jurkat = assay: Antiproliferative activity against human Jurkat cells after 48 hrs by MTT assay; format: functional, cell-based; in short: as §3
[15] = molecular target: Tumour suppressor p53/oncoprotein Mdm2 (Homo sapiens) (UniProt P04637+Q00987); assay: Inhibition of human recombinant p53-MDM2 interaction assessed as p53 release by NMR spectroscopy relative to untreated control; format: protein assay
In short: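 Complex formed from refolded recombinant His-tagged human p53 (residues 1-312, expressed in E. coli BL21(DE3) RIL) and refolded MDM2, mixed 1:2, with excess MDM2 removed by gel filtration. Complex at 0.1 mM in 50 mM phosphate pH 7.4, 150 mM KCl, 5 mM DTT; formal protein:inhibitor molar ratio 1:1.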

[16] = Solubility of the compound in phosphate buffer at pH 7.4 by UV-Visible spectrophotometry; format: physicochemical
In short: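 10 mM DMSO stock added one microlitre at a time, 10 min apart, to 20 mM phosphate buffer with 150 mM KCl, pH 7.4, at 25 °C. Precipitation followed as the rise in light-scattering absorbance over 500–900 nm.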

Chain of Tumour suppressor p53/oncoprotein Mdm2 (Homo sapiens) (P04637 whole entry, looked up, the tested form may be a part): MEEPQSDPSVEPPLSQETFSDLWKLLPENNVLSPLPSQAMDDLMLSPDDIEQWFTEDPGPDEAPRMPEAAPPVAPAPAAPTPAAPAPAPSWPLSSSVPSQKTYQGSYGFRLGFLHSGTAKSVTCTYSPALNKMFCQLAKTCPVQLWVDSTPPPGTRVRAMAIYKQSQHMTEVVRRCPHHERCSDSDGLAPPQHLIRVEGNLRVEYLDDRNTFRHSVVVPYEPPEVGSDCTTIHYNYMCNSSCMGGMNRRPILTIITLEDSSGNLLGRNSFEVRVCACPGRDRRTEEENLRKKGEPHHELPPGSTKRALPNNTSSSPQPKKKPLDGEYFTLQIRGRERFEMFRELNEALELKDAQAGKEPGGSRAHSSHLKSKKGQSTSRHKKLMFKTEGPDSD
Chain of Tumour suppressor p53/oncoprotein Mdm2 (Homo sapiens) (Q00987 whole entry, looked up, the tested form may be a part): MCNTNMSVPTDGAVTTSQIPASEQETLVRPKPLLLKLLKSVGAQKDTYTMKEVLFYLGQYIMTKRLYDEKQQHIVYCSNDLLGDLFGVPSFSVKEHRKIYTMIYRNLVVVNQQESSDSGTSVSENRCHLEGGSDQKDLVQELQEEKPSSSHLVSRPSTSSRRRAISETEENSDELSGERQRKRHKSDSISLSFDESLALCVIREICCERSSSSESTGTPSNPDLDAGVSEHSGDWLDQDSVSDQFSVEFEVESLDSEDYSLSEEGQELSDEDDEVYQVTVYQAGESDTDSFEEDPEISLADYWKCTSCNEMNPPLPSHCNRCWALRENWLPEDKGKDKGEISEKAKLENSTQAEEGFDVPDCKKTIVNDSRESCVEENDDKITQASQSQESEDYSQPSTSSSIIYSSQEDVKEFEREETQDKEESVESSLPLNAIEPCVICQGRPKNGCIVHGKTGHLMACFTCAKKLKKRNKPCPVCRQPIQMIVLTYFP

Row | IC50 (MCF7) | IC50 (Huh-7) | IC50 (Jurkat) | inhibition [15] | solubility [16] | SMILES | Activity (M14 [1]) | Activity (M14 [2]) | Activity (M14 [3]) | Activity (M14 [4]) | Activity (M14 [5]) | Activity (M14 [6]) | Activity (M14 [7]) | Activity (M14 [8]) | Activity (M14 [9]) | Activity (M14 [10]) | Activity (M14 [11]) | Activity (M14 [12]) | Activity (M14 [13]) | IC50 (M14 [14]) | IC50 (RAW264.7)
1 | > 100 µM | > 100 µM | > 100 µM | – | – | Cc1c(C(=O)c2ccccc2)cc(C(=O)NCc2cccc(I)c2)n1Cc1ccccc1 | Active | Active | Active | Active | Active | Active | Active | inactive | Active | Active | inactive | inactive | inactive | 5 µM | > 100 µM
2 | > 100 µM | > 100 µM | > 100 µM | – | – | Cc1c(C(=O)c2ccccc2)cc(C(=O)NCc2cccc(Cl)c2)n1Cc1ccccc1 | Active | Active | Active | Active | Active | – | Active | inactive | Active | Active | inactive | inactive | inactive | 7.5 µM | > 100 µM
3 | > 100 µM | > 100 µM | > 100 µM | inactive | ≤ 6.8 µM | Cc1ccc(Cn2c(C(=O)NCc3cccc(Cl)c3)cc(C(=O)c3ccccc3)c2C)cc1 | Active | Active | Active | Active | Active | Active | Active | inactive | Active | Active | inactive | inactive | inactive | 2.5 µM | > 100 µM
